ChEMBL document CHEMBL4706499, “PTG-0861: A novel HDAC6-selective inhibitor as a therapeutic strategy in acute myeloid leukaemia” (Eur J Med Chem, 2020)
Calls of active or inactive are those of the source. No cut-off for these calls is given here.

Tests used:
[1] = molecular target: Histone deacetylase 9 (Homo sapiens, UniProt Q9UKV0); experiment: Inhibition of recombinant full length human HDAC9 expressed in SF9 baculovirus using FAM- labelled acetylated peptide as substrate measured by Electrophoretic mobility shift assay
Histone deacetylase 9, sequence (Q9UKV0 whole entry): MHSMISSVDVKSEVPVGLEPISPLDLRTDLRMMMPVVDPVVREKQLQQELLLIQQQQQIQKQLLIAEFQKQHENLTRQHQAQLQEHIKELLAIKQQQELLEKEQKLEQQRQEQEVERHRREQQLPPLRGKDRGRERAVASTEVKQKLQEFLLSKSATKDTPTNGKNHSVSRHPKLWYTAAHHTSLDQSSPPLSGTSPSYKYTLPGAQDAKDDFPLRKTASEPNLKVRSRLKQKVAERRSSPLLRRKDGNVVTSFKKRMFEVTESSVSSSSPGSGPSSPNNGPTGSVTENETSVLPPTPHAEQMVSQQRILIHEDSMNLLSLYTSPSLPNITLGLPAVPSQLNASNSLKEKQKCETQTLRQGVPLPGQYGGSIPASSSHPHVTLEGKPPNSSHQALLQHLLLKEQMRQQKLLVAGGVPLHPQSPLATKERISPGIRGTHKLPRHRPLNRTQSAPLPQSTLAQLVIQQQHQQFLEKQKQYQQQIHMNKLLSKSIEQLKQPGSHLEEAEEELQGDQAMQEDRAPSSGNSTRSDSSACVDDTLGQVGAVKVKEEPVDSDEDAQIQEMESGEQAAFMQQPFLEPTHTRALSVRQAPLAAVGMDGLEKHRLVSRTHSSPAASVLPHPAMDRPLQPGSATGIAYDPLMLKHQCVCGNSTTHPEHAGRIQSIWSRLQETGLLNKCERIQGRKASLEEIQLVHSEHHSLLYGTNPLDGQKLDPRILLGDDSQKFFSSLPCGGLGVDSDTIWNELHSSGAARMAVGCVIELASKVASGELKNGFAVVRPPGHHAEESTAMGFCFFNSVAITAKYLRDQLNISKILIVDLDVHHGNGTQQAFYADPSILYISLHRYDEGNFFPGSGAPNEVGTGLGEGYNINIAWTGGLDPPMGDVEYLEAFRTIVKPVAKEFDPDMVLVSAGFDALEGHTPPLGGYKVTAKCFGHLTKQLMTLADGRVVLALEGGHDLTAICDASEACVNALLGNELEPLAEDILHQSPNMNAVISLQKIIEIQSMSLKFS

[2] = test system: MV4-11; experiment: Induction of apoptosis in human MV4-11 cells assessed as late apoptotic cells at 0.25 microM measured after 18 hrs by Annexin V/Propidium iodide stain based Flow cytometry assay (reference value: 4.91%); format: functional
[3] = Glutathione reactivity at pH 7.4 assessed as compound remaining measured after 120 mins by LC-MS/MS method; format: physicochemical; details: glutathione solution, read-out: Stabilty
[4] = test system: MV4-11; experiment: Induction of apoptosis in human MV4-11 cells assessed as viable cells at 2 microM measured after 18 hrs by Annexin V/Propidium iodide stain based Flow cytometry assay (reference value: 53.27%); format: functional; details: read-out: Activity
[5] = Half life in CD1 mouse at 20 mg/kg, ip measured after 24 hrs by LC/MS/MS method; format: ADME, organism-based; details: in vivo
[6] = molecular target: T1, Protein deacetylase HDAC6 (Homo sapiens) (UniProt Q9UBN7); experiment: Inhibition of HDAC6 in human HeLa cells assessed as increase in acetylated alpha tubulin at 0.1 uM measured after 6 hrs by Immunofluorescent assay
T1 sequence (whole entry): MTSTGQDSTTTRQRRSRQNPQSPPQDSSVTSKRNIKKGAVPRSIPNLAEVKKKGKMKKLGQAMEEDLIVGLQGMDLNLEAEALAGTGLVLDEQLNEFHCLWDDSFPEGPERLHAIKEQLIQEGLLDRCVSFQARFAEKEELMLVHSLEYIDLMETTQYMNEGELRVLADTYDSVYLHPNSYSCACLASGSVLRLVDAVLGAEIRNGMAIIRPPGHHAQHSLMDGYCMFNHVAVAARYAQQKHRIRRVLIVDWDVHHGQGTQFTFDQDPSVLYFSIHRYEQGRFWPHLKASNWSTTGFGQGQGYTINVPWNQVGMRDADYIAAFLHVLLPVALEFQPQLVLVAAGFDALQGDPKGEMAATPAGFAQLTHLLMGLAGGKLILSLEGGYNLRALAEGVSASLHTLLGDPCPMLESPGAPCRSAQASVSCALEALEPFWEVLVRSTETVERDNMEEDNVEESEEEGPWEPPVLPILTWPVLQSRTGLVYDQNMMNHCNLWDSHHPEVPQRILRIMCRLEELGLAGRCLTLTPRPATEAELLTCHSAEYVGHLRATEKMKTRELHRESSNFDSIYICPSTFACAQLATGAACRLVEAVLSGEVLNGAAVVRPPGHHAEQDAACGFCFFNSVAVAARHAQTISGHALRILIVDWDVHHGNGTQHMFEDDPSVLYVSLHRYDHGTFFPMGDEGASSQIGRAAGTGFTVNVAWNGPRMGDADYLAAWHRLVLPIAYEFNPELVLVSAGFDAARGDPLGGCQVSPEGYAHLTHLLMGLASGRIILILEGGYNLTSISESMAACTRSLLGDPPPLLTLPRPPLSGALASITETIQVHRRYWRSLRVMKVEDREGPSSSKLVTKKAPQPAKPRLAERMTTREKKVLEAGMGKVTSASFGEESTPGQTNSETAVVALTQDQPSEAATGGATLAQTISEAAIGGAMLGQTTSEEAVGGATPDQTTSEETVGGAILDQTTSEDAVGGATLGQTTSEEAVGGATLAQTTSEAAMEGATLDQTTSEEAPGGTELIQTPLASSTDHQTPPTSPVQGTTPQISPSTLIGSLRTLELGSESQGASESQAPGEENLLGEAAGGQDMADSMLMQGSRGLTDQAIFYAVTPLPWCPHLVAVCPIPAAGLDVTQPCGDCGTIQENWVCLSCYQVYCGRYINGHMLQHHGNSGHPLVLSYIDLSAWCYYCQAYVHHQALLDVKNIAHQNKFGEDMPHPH

[7] = Half life in mouse hepatocytes measured after 120 mins by LC/MS/MS method; format: ADME, cell-based, Hepatocyte
[8] = test system: MM1.S; experiment: Cytotoxicity against human MM1.S cells measured after 72 hrs by spectrophotometer method; format: functional, cell-based
[9] = molecular target: Class 1 histone deacetylase (Homo sapiens) (UniProt Q13547+O15379+Q92769+Q9BY41); experiment: Inhibition of HDAC class 1 in human HeLa cells assessed as acetylated H3 histone at 0.1 uM measured after 6 hrs by Immunofluorescent assay
Class 1 histone deacetylase (Homo sapiens), sequence (O15379 whole entry, looked up): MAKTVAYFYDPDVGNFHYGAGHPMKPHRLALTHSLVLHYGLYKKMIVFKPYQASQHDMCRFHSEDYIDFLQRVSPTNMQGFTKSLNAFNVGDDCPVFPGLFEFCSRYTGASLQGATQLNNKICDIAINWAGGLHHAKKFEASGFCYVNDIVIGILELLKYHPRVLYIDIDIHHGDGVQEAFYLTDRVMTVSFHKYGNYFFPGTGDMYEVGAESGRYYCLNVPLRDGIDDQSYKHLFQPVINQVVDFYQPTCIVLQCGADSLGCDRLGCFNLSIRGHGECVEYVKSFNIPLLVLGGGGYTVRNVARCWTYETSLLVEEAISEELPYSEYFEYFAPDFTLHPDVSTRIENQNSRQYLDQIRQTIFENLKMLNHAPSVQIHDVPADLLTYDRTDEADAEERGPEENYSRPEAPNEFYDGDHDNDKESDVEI
Class 1 histone deacetylase (Homo sapiens), sequence (Q13547 whole entry, looked up): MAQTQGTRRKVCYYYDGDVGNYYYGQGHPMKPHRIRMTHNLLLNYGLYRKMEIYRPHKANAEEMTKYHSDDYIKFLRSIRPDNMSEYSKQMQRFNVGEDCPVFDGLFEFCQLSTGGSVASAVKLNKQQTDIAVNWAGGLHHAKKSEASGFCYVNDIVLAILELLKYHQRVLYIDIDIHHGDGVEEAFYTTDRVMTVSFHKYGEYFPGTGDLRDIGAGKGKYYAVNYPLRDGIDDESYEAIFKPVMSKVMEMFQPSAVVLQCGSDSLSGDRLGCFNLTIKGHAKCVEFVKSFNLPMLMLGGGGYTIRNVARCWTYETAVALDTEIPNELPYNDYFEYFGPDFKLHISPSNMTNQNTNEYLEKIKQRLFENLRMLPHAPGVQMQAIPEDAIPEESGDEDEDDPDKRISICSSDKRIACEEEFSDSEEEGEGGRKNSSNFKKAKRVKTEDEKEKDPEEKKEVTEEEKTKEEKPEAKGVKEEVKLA
Class 1 histone deacetylase (Homo sapiens), sequence (Q92769 whole entry, looked up): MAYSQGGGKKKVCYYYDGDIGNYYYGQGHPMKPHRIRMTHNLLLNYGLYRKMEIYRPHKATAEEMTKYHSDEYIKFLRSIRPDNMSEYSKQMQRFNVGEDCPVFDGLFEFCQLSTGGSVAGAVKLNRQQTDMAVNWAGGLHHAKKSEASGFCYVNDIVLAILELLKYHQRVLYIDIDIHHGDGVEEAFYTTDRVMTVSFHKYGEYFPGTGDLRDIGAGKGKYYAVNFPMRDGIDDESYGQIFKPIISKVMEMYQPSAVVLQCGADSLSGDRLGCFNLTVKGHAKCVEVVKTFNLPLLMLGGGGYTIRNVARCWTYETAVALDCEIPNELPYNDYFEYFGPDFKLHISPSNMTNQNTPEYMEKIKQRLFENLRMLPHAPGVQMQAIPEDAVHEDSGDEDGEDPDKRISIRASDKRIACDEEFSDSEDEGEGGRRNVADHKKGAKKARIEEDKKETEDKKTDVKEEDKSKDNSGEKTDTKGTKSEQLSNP
Class 1 histone deacetylase (Homo sapiens), sequence (Q9BY41 whole entry, looked up): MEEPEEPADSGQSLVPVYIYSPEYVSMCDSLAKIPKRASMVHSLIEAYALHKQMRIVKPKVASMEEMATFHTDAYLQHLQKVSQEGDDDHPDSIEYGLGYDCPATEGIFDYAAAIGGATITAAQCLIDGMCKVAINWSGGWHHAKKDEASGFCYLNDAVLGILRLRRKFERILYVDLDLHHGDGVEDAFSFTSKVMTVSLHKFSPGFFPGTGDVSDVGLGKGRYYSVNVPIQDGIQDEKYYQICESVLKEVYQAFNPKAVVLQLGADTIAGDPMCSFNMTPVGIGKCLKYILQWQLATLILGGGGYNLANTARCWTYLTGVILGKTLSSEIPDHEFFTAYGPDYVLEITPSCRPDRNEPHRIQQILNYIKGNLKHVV

[10] = molecular target: T1, Protein deacetylase HDAC6 (Homo sapiens); experiment: Inhibition of HDAC6 in human MV4-11 cells assessed as increase in acetylation of alpha tubulin at 0.5 uM measured after 6 hrs by Western blot assay relative to histone H4 acetylation; format: cell-based
Procedure, shortened: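 MV4-11 cells were exposed to a range of concentrations for 6 h. Protein extracts were run on SDS-PAGE and immunoblotted for acetylated α-tubulin, acetylated histone H3 and acetylated histone H4, with HSC70 as the loading reference. A representative blot of three independent experiments is shown.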

[11] = Apparent permeability across apical to basolateral side in human Caco2 cells measured after 2 hrs by LC-MS/MS method; format: ADME, cell-based; details: Caco-2
Procedure, shortened: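 Bidirectional Caco-2 permeability was measured as Papp in the apical-to-basolateral and basolateral-to-apical directions. The efflux ratio was calculated from the two directional Papp values.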

[12] = test system: Fibroblast; experiment: Cytotoxicity against pooled human fibroblasts measured after 72 hrs by spectrophotometer method; format: cell-based
[13] = test system: MV4-11; experiment: Induction of apoptosis in human MV4-11 cells assessed as viable cells at 0.25 microM measured after 18 hrs by Annexin V/Propidium iodide stain based Flow cytometry assay (reference value: 53.27%); format: functional; details: read-out: Activity

IC50 [1]: > 1000 nM
remaining at 2 h [3]: 97.1%
half-life [5]: 15 min
inhibition [6]: Active
half-life [7]: 50.9 min
inhibition [9]: inactive
inhibition [10]: Active
Papp A→B at 2 h [11]: 1.33 ×10⁻⁶ cm/s
Compound: O=C(NO)c1ccc(CNC(=O)c2c(F)c(F)c(F)c(F)c2F)cc1
Activity [2]: 5.13%
viability at 2 µM [4]: 20.2%
IC50 [8]: 1900 nM
IC50 [12]: 14600 nM
viability at 0.25 µM [13]: 52.3%
